Among all 360,000 compounds or so, about 1,500 (0.42%) were called active. The entries come from a sample that favours actives as a whole. A number with no mark means an inactive call.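 How the source made its calls: active means inhibition above a per-plate cutoff of the control wells' mean inhibition plus 3 SD (cut at about 5.5% in these data); inactive means the rest.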
system: methionyl-tRNA synthetase (Trypanosoma brucei brucei); assay: T. brucei MetRS inhibitors, primary screen, biochemical, luminescence (AID 624268);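 further: 0% = DMSO wells median and 100% = median of wells with control inhibitor compound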; settings: purified T. brucei MetRS, ATP depletion, Kinase-Glo luminescence; at 11.9 µM; active compounds read high
Procedure, shortened: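 Test system: purified T. brucei MetRS enzyme. Also added: ATP, methionine and E. coli bulk tRNA substrates. Compound: 11.9 µM single point. Schedule: 15 min enzyme-compound preincubation, 2 h reaction, 10 min detection, 25 °C. Signal: luciferase luminescence of residual ATP, Kinase-Glo. Evaluation: percent inhibition versus plate control medians. Controls: DMSO wells, low control.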

Row | Compound | inhibition
1 | CN(C(=O)CSc1nnc(Nc2ccccc2)s1)C1CCS(=O)(=O)C1 (stereo not drawn) | 6.74% (active)
2 | CCCCn1c(-c2cccc(C)c2)nc2cc3[nH]c(=O)c(C(C)C)nc3cc21 | -0.06%
3 | Cn1c(CCCOc2ccc(Cl)cc2Cl)n[nH]c1=S | 7.11% (active)
4 | C/C(=N\Nc1nc2ccccc2[nH]1)c1cccs1 | 2.21%
5 | CCn1c(SCC(=O)N(C)C2CCS(=O)(=O)C2)nnc1-c1cccs1 (stereo not drawn) | -0.25%
6 | Cn1nc(C(F)(F)F)c(-c2ccc(F)cc2)c1NC(=O)CSCC(=O)O | -1.21%
7 | COc1ccc(CNC(=O)C(C)NCc2ccccc2Cl)cc1 (stereo not drawn) | -0.92%
8 | COC(=O)CN1C(=S)N(c2ccccc2)C(=O)C1CC(=O)Nc1ccc(Cl)cc1 (stereo not drawn) | 12% (active)
9 | COc1ccc(NC(=O)C(NC(C)=O)C(=O)NCc2ccccc2Cl)cc1 (stereo not drawn) | 7.6% (active)
10 | CC(=N\NC(=O)c1cc(Br)ccc1O)/C(=N/O)C(=O)Nc1ccccc1 | 7.43% (active)
11 | CCn1c(SCC(=O)Nc2ccccc2F)nc2c(c1=O)SC(C)C2 (stereo not drawn) | -0.06%
12 | CC(C)NC(=O)CSc1ccccc1C(=O)NCc1ccc2c(c1)OCO2 | -0.69%
13 | NS(=O)(=O)c1ccc(CCNC(=O)NC2CCCCC2)cc1 | -1.44%
14 | O=C(CCCOc1ccc(Cl)cc1Cl)NNC(=O)C1CCC1 | 1.44%
15 | O=C(c1ccc(NS(=O)(=O)c2ccc3[nH]c(=O)[nH]c3c2)cc1)N1CCCCC1 | -0.5%
16 | CCOC(=O)c1ccc2[nH]c(C)c(CN3CCN(C)CC3)c(=O)c2c1 | -0.39%
17 | CSc1ncccc1C(=O)NCC(c1ccco1)N1CCCCC1 (stereo not drawn) | 0.26%
18 | C/C(=N/NC(=O)c1cc(Cl)ccc1O)C12CC3CC(CC(C3)C1)C2 | -0.58%
19 | CCC(C)[C@H](NC(=O)N1c2ccccc2NC(=O)[C@@H]1C(C)C)C(=O)N[C@@H](Cc1ccccc1)C(=O)O (stereo partly drawn) | -1.81%
20 | Cc1ccc(S(=O)(=O)N(C)C)cc1NC(=O)c1ccccc1Br | -0.6%
21 | Cc1ccnc2nc(C(=O)OCC(=O)N(CC(C)C)CC(C)C)nn12 | -0.19%
22 | COC(=O)/C(=C\Nc1ccccc1)NC(=O)c1ccc(Cl)cc1Cl | 43% (active)

Row | Compound | inhibition
23 | O=C(CSc1nnc(-c2c[nH]c3ccccc23)n1-c1ccc(F)cc1)NCc1ccco1 | 3.05%
24 | Cc1cccc(C)c1N1C(=O)CN(Cc2ccccc2)C1=S | -1%
25 | CN1CCCN(C(=O)C2CCCCC2)CC1 | -0.59%
26 | CCC(C(=O)Nc1ccc(C(C)C)cc1)c1ccccc1 (stereo not drawn) | 0.33%
27 | OC(c1ccc(Cl)cc1)c1ncc(-c2ccc(Cl)cc2)[nH]1 (stereo not drawn) | 2.49%
28 | COc1ccc(NC(=O)CN(C)C(=O)c2n[nH]c3ccccc23)cc1 | -0.44%
29 | O=S(=O)(c1ccccc1)c1nc(-c2ccccc2)oc1NCCCN1CCOCC1 | 0.27%
30 | O=S(=O)(c1ccc(Cl)cc1)c1nc(-c2ccccc2F)oc1NCCN1CCOCC1 | -0.33%
31 | O=S(=O)(c1ccccc1)N1CCC(c2ccccc2)CC1 | 0.06%
32 | Cc1ccc(NN=C2C(=O)OC(C)(C)OC2=O)c(C)c1 | 0.27%
33 | COCCCNCCOCCOc1ccc(Cl)cc1Br | 1.56%
34 | CCN=c1sc(C(=O)Nc2ccccc2)c(C)n1CC | 0.54%
35 | O=C(Nc1ccccc1)c1ccccc1Br | 0.92%
36 | O=C(N[C@H]1CC[C@H](CC(=O)N2CCCCC2)O[C@@H]1CO)c1cccc(F)c1 | -0.31%
37 | C=CCN1CCN(C(=O)CCCc2ccccc2)CC1 | 0.23%
38 | O=C(Nc1cccc(Cl)c1)Nc1ccccc1NS(=O)(=O)c1cccs1 | -0.14%
39 | O=C1COc2ccc(NC(=O)N3CCN(c4ccc(F)cc4)CC3)cc2N1 | -0.82%
40 | Cc1c(CN2CCC(CO)(CCOc3ccccc3)CC2)[nH]c2ccc(Cl)cc12 | 8.27% (active)
41 | Cc1cc(=O)n2nc(N3CCC(C(=O)Nc4c(F)c(F)c(F)c(F)c4F)CC3)sc2n1 | -0.7%
42 | CCNS(=O)(=O)c1ccc(NC(=O)c2cncc(Br)c2)cc1 | -0.64%
43 | O=C(COc1ccccc1F)NNC(=O)c1ccc(N2CCCCC2)c([N+](=O)[O-])c1 | -0.55%
44 | CCOn1c(=O)c(=O)n(O)c2ccccc21 | 0.13%

Row | Compound | inhibition
45 | O=C(NCc1ccco1)c1sc2cccc(F)c2c1Cl | -1.04%
46 | Cn1c(=O)c2c(nc(N3CCOCC3)n2CCNC2=NCCC2)n(C)c1=O | 0.1%
47 | Fc1ccc(NC(=S)N2CCc3[nH]c4ccccc4c3C2)cc1 | 9.22% (active)
48 | Cc1ccc(C)c2[nH]c(=O)c(CCNC(=O)CC(C)C)cc12 | 0.44%
49 | CCc1cccc(CC)c1NC(=O)COc1ccccc1C(=O)c1cc(C#N)c(=O)n(C2CCCCC2)c1 | 0.13%
50 | O=C(NCCc1ccc(C(F)(F)F)cc1)c1ccc2c(c1)OCO2 | -0.15%
51 | O=C(O)CCn1c(O)c(C=C2N=c3ccccc3=N2)sc1=S | 7.5% (active)
52 | COc1ccccc1NS(=O)(=O)N(C)C | -0.33%
53 | O=C(NCCN1CCOCC1)Nc1cccc(Cl)c1 | 0.46%
54 | C=CCC(Nc1ccccc1)c1cccc(OC)c1OC (stereo not drawn) | 0.2%
55 | CC/C(O)=C1\C(=O)CC(C)(C)CC1=NCCc1nc2ccccc2[nH]1 | 0.39%
56 | CCCOn1c(-n2nc(C)cc2C)nc2ccccc2c1=O | -0.74%
57 | CCOc1cc(NC(=S)NCCCN(C)C)c(OCC)cc1NC(=O)C1CC1 | -0.32%
58 | CCc1ccc(NC(=O)N2CCc3ccccc3C2)cc1 | -0.43%
59 | CCn1c(SCC(=O)N/N=C/C=C/c2ccccc2[N+](=O)[O-])nnc1-c1ccccc1 | 0.33%
60 | Cc1ccc(-c2csc(C(C#N)=C(O)CN3CCN(C(=O)c4ccco4)CC3)n2)cc1 | -0.54%
61 | O=C(Nc1ccccc1Cl)/C(Cl)=C(\Cl)S(=O)c1ccccc1 (stereo not drawn) | -0.49%
62 | CSCCC(NC(=O)c1cc([N+](=O)[O-])cc([N+](=O)[O-])c1)c1nc2ccccc2[nH]1 (stereo not drawn) | 3.68%
63 | O=C(NNS(=O)(=O)c1ccc(F)cc1)C1CCCCC1 | -0.24%
64 | CCCS(=O)(=O)NC(=O)C1(C)CCCN(C(=O)c2ccnc(Cl)c2)C1 (stereo not drawn) | -0.05%
65 | COc1ccc(OC)c(NC(=O)C2(C)CCN2C(=O)Cc2ccccc2)c1 (stereo not drawn) | -0.17%
66 | NC1=NC(=O)S/C1=C\c1ccc(O)cc1 | 22.9% (active)

Row | Compound | inhibition
67 | O=C(NCCN1CCOCC1)c1ccccc1N1C(=O)[C@@H]2Cc3c([nH]c4ccccc34)C(c3cccc(Cl)c3)N2C1=O (stereo partly drawn) | 11.4% (active)
68 | Cc1ccc(N(C(=O)C(F)(F)F)C(C(=O)NC2CCCCC2)c2ccncc2)cc1C (stereo not drawn) | -0.39%
69 | O=C1CC(C(=O)O)NC(=S)N1 (stereo not drawn) | 0.05%
70 | C=CCNC(=S)N/N=C/c1ccc(C)s1 | -0.64%
71 | c1ccc2cc3[nH]c(CN4CCCCC4)nc3cc2c1 | 7.35% (active)
72 | COC(=O)[C@@]12C[C@@H](CC(=O)N3CCC(c4ccccc4)CC3)C(=O)N(Cc3ccccc3)C1=CCC(C)(C)C2 | -0.7%
73 | COc1ccccc1CCC(=O)OCC(=O)N1CCN(S(=O)(=O)c2ccc(C)cc2C)CC1 | -0.39%
74 | CC(C)CCNC(=O)C1CCCN(S(=O)(=O)c2ccc(F)cc2)C1 (stereo not drawn) | -0.46%
75 | CCc1c(C)n([O-])c2c([n+]1=O)CCCCC2 | -0.95%
76 | COc1ccccc1OCC(=O)Nc1c2c(nn1-c1ccc(F)cc1)CS(=O)(=O)C2 | 0.18%
77 | Cc1ccc(CCCOC(=O)C[N+]2(C)CCCC2)cc1 | -0.15%
78 | CC(=O)c1ccc(NC(=O)c2ccc(-n3cncn3)c([N+](=O)[O-])c2)cc1 | 36.6% (active)
79 | Cn1c(N)c(C(=O)COC(=O)c2cccc(S(=O)(=O)N3CCOCC3)c2)c(=O)n(C)c1=O | 0.03%
80 | Cc1ccc2[nH]c(=O)c(CN3CCCCC3)c(-c3ccccc3)c2c1 | 2.15%
81 | COc1ccc(CCOC(=O)CNC(=O)c2ccc(Cl)cc2Cl)cc1 | 0.12%
82 | Clc1ccccc1SCc1nc2ccccc2[nH]1 | 7.72% (active)
83 | CC(C)Oc1ccc(Cc2n[nH]c(=S)n2Cc2ccccc2)cc1Cl | -0.26%
84 | CCN(CC)CCNC(=O)c1ccc(NC(=O)c2c(F)cccc2Cl)cc1 | -0.39%
85 | CCOc1ccccc1C1CC(c2ccc(Cl)cc2)Nc2nc(N)nn21 (stereo not drawn) | 0.5%
86 | O=c1cc(CN2CCCCCCC2)c2c(ccc3ccccc32)o1 | 0.63%
87 | CCOC(=O)CSc1nc2ccc(C)cc2n2cnnc12 | -0.42%
88 | Oc1[nH]c2ccc(Br)cc2c1N=Nc1nn[nH]n1 | 5.61% (active)

Source: PubChem BioAssay AID624268 (The Scripps Research Institute Molecular Screening Center, 2012)
